Converted amounts (≈) assume the structure as drawn. Peptide text beside a SMILES is read from it.
Key:
[1] = Hemolytic activity against sheep RBC at 20 to 100 uM after 30 mins by spectrophotometry; type: ADME, cell-based, Ovis aries; conditions: erythrocyte, 0.5 h
In short: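 Sheep erythrocytes were exposed to a range of peptide concentrations to build hemolysis (%) dose–response curves. The experiment was run three times per peptide.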

Staphylococcus aureus = experiment: Antibacterial activity against Staphylococcus aureus NBRC 12732 after overnight incubation by microplate dilution method; type: functional
In short: (§1)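 MIC read by microplate broth dilution with an inoculum of 10^6 organisms per ml of medium. Each peptide was tested 7–10 times.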

Pseudomonas aeruginosa = experiment: Antibacterial activity against Pseudomonas aeruginosa NBRC 3080 after overnight incubation by microplate dilution method; type: functional; in short: as §1
[2] = system: Staphylococcus epidermidis; experiment: Antibacterial activity against Staphylococcus epidermidis NBRC 12933 after overnight incubation by microplate dilution method; type: functional; in short: as §1
Priestia megaterium = experiment: Antibacterial activity against Bacillus megaterium ATCC 19213 after overnight incubation by microplate dilution method; type: functional; in short: as §1
Bacillus subtilis = experiment: Antibacterial activity against Bacillus subtilis NBRC 3513 after overnight incubation by microplate dilution method; type: functional; in short: as §1
Escherichia coli = experiment: Antibacterial activity against Escherichia coli NBRC 12734 after overnight incubation by microplate dilution method; type: functional; in short: as §1

MIC (Staphylococcus aureus) [µg/mL]	MIC (Pseudomonas aeruginosa) [µg/mL]	MIC [2] [µg/mL]	MIC (Priestia megaterium) [µg/mL]	MIC (Bacillus subtilis) [µg/mL]	MIC (Escherichia coli) [µg/mL]	Compound	Activity [1]
12.5 (≈ 10.8 µM)	50 (≈ 43.2 µM)	6.25 (≈ 5.4 µM)	6.25 (≈ 5.4 µM)	6.25 (≈ 5.4 µM)	25 (≈ 21.6 µM)	CC(C)C[C@@H]1NC(=O)[C@H](CCCN)NC(=O)[C@H](C(C)C)NC(=O)[C@@H]2C[C@H](N)CN2C(=O)[C@@H](Cc2ccccc2)NC(=O)[C@H](CC(C)C)NC(=O)[C@H](CCCN)NC(=O)[C@H](C(C)C)NC(=O)[C@@H]2CCCN2C(=O)[C@@H](Cc2ccccc2)NC1=O	Toxic
6.25 (≈ 4.87 µM)	50 (≈ 39 µM)	6.25 (≈ 4.87 µM)	6.25 (≈ 4.87 µM)	12.5 (≈ 9.75 µM)	50 (≈ 39 µM)	CCCCCCCC(=O)N[C@H]1C[C@H]2C(=O)N[C@@H](C(C)C)C(=O)N[C@@H](CCCN)C(=O)N[C@@H](CC(C)C)C(=O)N[C@H](Cc3ccccc3)C(=O)N3CCC[C@H]3C(=O)N[C@@H](C(C)C)C(=O)N[C@@H](CCCN)C(=O)N[C@@H](CC(C)C)C(=O)N[C@H](Cc3ccccc3)C(=O)N2C1	Toxic
12.5 (≈ 10.8 µM)	50 (≈ 43.2 µM)	6.25 (≈ 5.4 µM)	6.25 (≈ 5.4 µM)	6.25 (≈ 5.4 µM)	25 (≈ 21.6 µM)	CC(C)C[C@@H]1NC(=O)[C@H](CCCN)NC(=O)[C@H](C(C)C)NC(=O)[C@@H]2C[C@@H](N)CN2C(=O)[C@@H](Cc2ccccc2)NC(=O)[C@H](CC(C)C)NC(=O)[C@H](CCCN)NC(=O)[C@H](C(C)C)NC(=O)[C@@H]2CCCN2C(=O)[C@@H](Cc2ccccc2)NC1=O	Toxic
3.13 (≈ 2.74 µM)	25 (≈ 21.9 µM)	3.13 (≈ 2.74 µM)	3.13 (≈ 2.74 µM)	3.13 (≈ 2.74 µM)	25 (≈ 21.9 µM)	CC(C)C[C@@H]1NC(=O)[C@H](CCCN)NC(=O)[C@H](C(C)C)NC(=O)[C@@H]2CCCN2C(=O)[C@@H](Cc2ccccc2)NC(=O)[C@H](CC(C)C)NC(=O)[C@H](CCCN)NC(=O)[C@H](C(C)C)NC(=O)[C@@H]2CCCN2C(=O)[C@@H](Cc2ccccc2)NC1=O [GRAMICIDIN S] (HELM PEPTIDE1{L.[dF].P.V.[Orn].L.[dF].P.V.[Orn]}$PEPTIDE1,PEPTIDE1,1:R1-10:R2$$$V2.0)	
